# Source: PubChem (several laboratories)
# EP2 modulator – EP2 receptor (human) modulation | P43116 | EP2-expressing cells, cAMP HTRF FRET, PGE2 co-stimulation | induction, % at 25 µM | 0.83% of 260,000 active;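 active = compounds whose cAMP rise, as percent of the full-agonist control response, exceeds 60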;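 also: rat C6 glioma line stably carrying human EP2 under a CMV promoter; the protocol text gives 20 µM as final concentration; 100% = response of wells given 1 µM PGE2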
# PGE2 EP2 inh – blocks the human prostaglandin E2 receptor EP2; P43116; C6 glioma cells expressing human EP2, cAMP TR-FRET; cells stimulated with saturating PGE2; inhibition, % at 25 µM; 0.52% of 260,000 active; AID 1422;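 active = percent inhibition above 40 after rounding to a whole number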;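 also: rat C6 glioma host cells with rolipram phosphodiesterase inhibitor present; the protocol text gives 20 µM as final concentration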
# NPY-Y2 antag – NPY-Y2 (human) receptor antagonism. P49146. NPY-Y2 expressing cells, antagonist mode. inhibition, % at 2.7 µM. 0.99% of 140,000 active. AID 793;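 also: 0% = vehicle with agonist challenge and 100% = reference antagonist with challenge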
# Target sequence (P49146 whole entry, looked up): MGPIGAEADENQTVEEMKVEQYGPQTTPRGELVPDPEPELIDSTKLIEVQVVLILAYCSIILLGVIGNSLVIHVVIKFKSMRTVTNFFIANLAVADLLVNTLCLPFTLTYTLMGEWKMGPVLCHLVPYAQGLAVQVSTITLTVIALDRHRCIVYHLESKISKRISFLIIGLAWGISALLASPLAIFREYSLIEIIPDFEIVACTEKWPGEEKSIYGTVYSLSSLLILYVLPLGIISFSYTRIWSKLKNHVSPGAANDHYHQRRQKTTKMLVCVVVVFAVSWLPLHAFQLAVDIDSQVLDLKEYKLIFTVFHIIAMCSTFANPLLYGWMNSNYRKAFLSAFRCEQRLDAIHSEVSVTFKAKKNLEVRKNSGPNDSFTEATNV
# NPY-Y1 PAM-ag – potentiators or agonists of human neuropeptide Y receptor Y1; P25929; NPY-Y1 expressing cells, potentiator/agonist activation; activation, % at 3.6 µM; 0.37% of 220,000 active; in the data active = activation above about 33%, passing the limit was not always enough;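 also: cells stimulated with NPY at EC10 then isoproterenol at EC100; 0% = low agonist plus stimulus and 100% = saturating agonist plus stimulus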
# NPY-Y2 PAM-ag – human NPY-Y2 potentiation or agonism, primary screen | 0.45% of 220,000 active | AID 1359 | P49146 | activation, % at 3.6 µM | cells expressing NPY-Y2, potentiator/agonist read-out; in the data active = activation above about 27%;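 also: cells stimulated with NPY near EC25 plus isoproterenol at EC100; 0% = vehicle plus submaximal agonist and 100% = vehicle plus saturating agonist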
# NPY-Y1 antag – NPY-Y1 (human) receptor antagonism | P25929 | HEK293-CNG Y1 cells, membrane potential fluorescence; NPY at EC95, then isoproterenol | inhibition, % at 3.6 µM | 1% of 200,000 active | AID 1040;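 active = inhibition above the campaign mean inhibition of all tested compounds plus 3 SD, cut at about 20% in these data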;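 also: 0% = DMSO wells given NPY plus isoproterenol and 100% = isoproterenol alone without NPY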
#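 Material: HEK293 Y1/CNG channel cell line | Also added: NPY (25 nM), isoproterenol (1 µM), Ro 20-1724 (25 µM) | Compound: One concentration, 3.6 µM, in 0.4% DMSO | Schedule: 3 h dye uptake, 1 h room-temperature compound, 45 min post-isoproterenol | Signal: Membrane-potential fluorescent dye readout | Read-out: % inhibition of NPY effect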
# NPY-Y1 ant conf – confirmation of human neuropeptide Y receptor Y1 antagonists; 21% of 1,200 active; inhibition, % at 3.6 µM; HEK293-CNG NPY-Y1, membrane potential fluorescence, cAMP; NPY challenge against isoproterenol-raised cAMP; AID 1254; shares compounds with NPY-Y1 antag; in the data active = inhibition above about 20%;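 also: 0% = vehicle with agonist plus stimulus and 100% = stimulus alone without agonist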
# NPY-Y2 antag ct – counter-screen for NPY-Y1 antagonists: human NPY-Y2 antagonism; shares compounds with NPY-Y1 antag; HEK293 NPY-Y2 CNG membrane potential fluorescence; cells given NPY, then isoproterenol; inhibition, % at 3.6 µM; AID 1255; 28% of 1,200 active;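 also: 0% = DMSO with agonist challenge and 100% = reference antagonist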
# The depositor's hits bear a star; x = no result given. Hits are enriched below; roughly 2.8% of the tested compounds scored in any of these assays. Rule as the data show it, unless noted: active = inhibition above about 17%; inactive = the rest.
SMILES,EP2 modulator,PGE2 EP2 inh,NPY-Y2 antag,NPY-Y1 PAM-ag,NPY-Y2 PAM-ag,NPY-Y1 antag,NPY-Y1 ant conf,NPY-Y2 antag ct
CCCCOc1ccc(C(=O)OC(C)CN(C)C)cc1 (centres undefined),-31,x,11,-31,-34,24*,6,9
Cc1ccc2cc(C)c3nnc(SCC(=O)N4CCCCCC4)n3c2c1C,-26,19,x,x,x,x,x,x
Cc1cccc2cc(CN(Cc3ccco3)C(=O)Nc3cccc(C#N)c3)c(Cl)nc12,41,8,9,-27,-32,34*,19,9
CCOC(=O)c1ccc(CNC(=O)CSc2nnnn2-c2ccc(Cl)cc2)o1,25,x,8,-9,-14,20*,10,12
Cc1ccccc1-c1ncc(CN(C)Cc2cccc3ncccc23)cn1,-63,4,x,x,x,x,x,x
CC1(C)CC(=O)C2=C(C1)Nc1ncnn1C2c1cccc2ccccc12 (centres undefined),-24,7,x,x,x,x,x,x
CC(=O)Nc1ccccc1-c1nc2ccccc2nc1OCC(=O)c1ccc2ccccc2c1,1,8,13,-17,0,21*,15,8
Cc1nc(C(=O)Nc2cccc(Cl)c2Cl)nn1-c1cc(OC(C)C)c(Cl)cc1Cl,-1,x,10,-137,0,20*,14,26*
Cc1cc(-c2cnc(C)nc2C2CCCN(CC(=O)NC(C)C)C2)on1 (centres undefined),14,x,x,x,x,x,x,x
O=C(c1cc2sccc2n1Cc1ccccc1)N1CCCCC1,43,9,x,x,x,x,x,x
Cc1ccc(C2C3=C(CC(C)(C)CC3=O)Nc3n[nH]c(C)c32)cc1 (centres undefined),18,21,0,16,0,-8,x,x
Cc1cccc(C)c1NC(=O)CSc1nc2cc3c(cc2cc1C#N)OCCO3,10,19,x,x,x,x,x,x
C/C=C(/C)C(=O)OC1c2c(ccc3ccc(=O)oc23)OC(C)(C)C1OC(=O)/C(C)=C\C (centres undefined),49,17,x,-13,-35,22*,12,31*
COc1cc(NC2c3ccccc3C(=O)N2Cc2ccc3c(c2)OCO3)cc(OC)c1OC (centres undefined),-2,10,15,-7,-21,23*,16,7
NS(=O)(=O)c1ccc(CNC(=O)C2CCCO2)cc1 (centres undefined),-5,13,x,x,x,x,x,x
CCCCC(O)(CCCC)C(=O)NN(C(=O)OCC)c1ccccc1,31,4,16,-24,-11,34*,10,9
CCCCOc1ccc(C(=O)O)cc1,22,9,5,-14,-8,6,x,x
NC(=O)CSc1nc(-c2ccc(F)cc2)cs1,-69,15,x,x,x,x,x,x
C=CCN1C(=O)/C(=C/c2ccc(OCC(=O)O)cc2)S/C1=N/c1nccs1,35,9,1,-35,9,5,x,x
Cc1ccccc1OCCNC(=O)/C=C/c1ccc([N+](=O)[O-])cc1,-78,12,8,-14,-6,20*,10,10
Cc1c(C(=O)CN2CCSCC2)c2ccccc2n1C,10,6,2,-4,5,1,x,x
CCOC(=O)c1c(C)n(-c2ccc(C)cc2)c2ccc(OCC(O)CNCC3CCCO3)cc12 (centres undefined),-9,26,x,-124,-36,59*,62*,72*
Cc1ccc(CNC(=O)c2ccc(NS(=O)(=O)c3c(C)noc3C)cc2)cc1,3,x,10,-7,-3,28*,11,10
CCC1CCCCN1C(=O)[C@H]1C[C@@H](c2ccc(F)cc2)NS(=O)(=O)N1C (some centres undefined),-74,x,x,x,x,x,x,x
Cc1ccccc1NC(=S)NC(=O)c1cc(-c2ccccc2)nc2ccccc12,31,13,12,-90,-83,21*,28*,38*
COc1cccc(-c2nc(-c3ccc(NC(=O)c4cccnc4)cc3)no2)c1,-6,16,-2,7,13,-2,x,x
